Measured values taken from ChEMBL document CHEMBL1138216, “Design and synthesis of novel derivatives of the muscarinic agonist tetra(ethylene glycol)(3-methoxy-1,2,5-thiadiazol-4-yl) [3-(1-methyl-1,2,5,6-tetrahydropyrid-3-yl)-1,2,5-thiadiazol-4-yl] ether (CDD-0304): effects of structural modifications on the binding and activity at muscarinic receptor …” (J Med Chem, 2006).
Calls of active or inactive are those of the source. No cut-off for these calls is given here.

How the values were obtained:
[1] = biological target: T1, Muscarinic acetylcholine receptor M3 (Homo sapiens, UniProt P20309); assay: Inhibition of [3H](R)-QNB binding to human M3 receptor expressed in A9 L cells; type: cell-based, A9L
Target sequence in this assay (P20309 whole entry): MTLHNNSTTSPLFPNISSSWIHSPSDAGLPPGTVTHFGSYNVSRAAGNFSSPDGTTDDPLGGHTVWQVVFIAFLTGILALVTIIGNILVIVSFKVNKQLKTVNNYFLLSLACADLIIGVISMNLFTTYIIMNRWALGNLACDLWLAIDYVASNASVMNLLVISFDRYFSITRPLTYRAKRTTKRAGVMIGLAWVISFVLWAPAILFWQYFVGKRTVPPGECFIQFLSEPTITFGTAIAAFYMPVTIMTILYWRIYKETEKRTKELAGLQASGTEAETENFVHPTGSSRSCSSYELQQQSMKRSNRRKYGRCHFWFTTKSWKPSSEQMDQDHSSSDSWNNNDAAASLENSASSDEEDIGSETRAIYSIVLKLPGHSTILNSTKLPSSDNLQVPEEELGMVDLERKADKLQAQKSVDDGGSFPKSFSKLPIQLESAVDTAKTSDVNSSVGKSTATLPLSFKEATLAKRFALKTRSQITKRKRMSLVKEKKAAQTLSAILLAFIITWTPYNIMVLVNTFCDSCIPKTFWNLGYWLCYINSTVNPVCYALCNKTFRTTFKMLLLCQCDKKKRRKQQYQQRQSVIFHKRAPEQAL

[2] = biological target: T2, Muscarinic acetylcholine receptor M2 (Homo sapiens, UniProt P08172); assay: Activity at human M2 receptor assessed as inhibition of forskolin-stimulated cAMP accumulation; type: functional
T2 sequence (P08172 whole entry): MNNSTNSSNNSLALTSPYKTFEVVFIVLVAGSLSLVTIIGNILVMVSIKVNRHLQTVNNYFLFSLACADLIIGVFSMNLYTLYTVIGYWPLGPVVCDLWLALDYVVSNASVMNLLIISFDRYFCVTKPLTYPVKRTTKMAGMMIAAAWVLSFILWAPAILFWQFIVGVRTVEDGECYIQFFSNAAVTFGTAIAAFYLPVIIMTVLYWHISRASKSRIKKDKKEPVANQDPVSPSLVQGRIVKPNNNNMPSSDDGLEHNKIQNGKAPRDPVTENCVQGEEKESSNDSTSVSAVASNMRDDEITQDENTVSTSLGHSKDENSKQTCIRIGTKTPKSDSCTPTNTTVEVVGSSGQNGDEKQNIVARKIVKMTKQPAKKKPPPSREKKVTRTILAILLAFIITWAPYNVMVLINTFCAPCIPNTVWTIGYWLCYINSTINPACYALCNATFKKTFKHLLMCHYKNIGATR

[3] = biological target: T3, Muscarinic acetylcholine receptor M1 (Homo sapiens) (UniProt P11229); assay: Agonist activity at human M1 receptor expressed in A9 L cells assessed as stimulation of phosphoinositide hydrolysis relative to carbachol; type: functional, cell-based; conditions: L929
T3 sequence (whole entry): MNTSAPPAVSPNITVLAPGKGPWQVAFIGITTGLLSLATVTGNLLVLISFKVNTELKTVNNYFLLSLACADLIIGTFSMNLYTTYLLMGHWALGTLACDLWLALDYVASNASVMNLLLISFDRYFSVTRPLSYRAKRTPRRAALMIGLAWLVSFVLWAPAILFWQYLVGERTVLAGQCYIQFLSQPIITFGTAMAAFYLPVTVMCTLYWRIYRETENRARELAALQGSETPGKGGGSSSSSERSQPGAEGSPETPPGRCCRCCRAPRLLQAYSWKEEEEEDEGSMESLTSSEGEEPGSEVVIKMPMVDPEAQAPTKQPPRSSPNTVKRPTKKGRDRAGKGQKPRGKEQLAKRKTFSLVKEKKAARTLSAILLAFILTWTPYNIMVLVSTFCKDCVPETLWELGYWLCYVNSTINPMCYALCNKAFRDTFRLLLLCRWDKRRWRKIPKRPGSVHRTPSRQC
Procedure, shortened: (§1)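 A9 L cells stably expressing the receptor, seeded 24 h, labelled overnight with 10 µCi/mL [3H]inositol in inositol-free DMEM; ligands in HBSS with 10 mM LiCl, 20 mM HEPES, 37 °C, 1 h; formic acid extraction, inositol phosphates counted by SPA beads.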

[4] = biological target: T4, Muscarinic acetylcholine receptor M5 (Homo sapiens, UniProt P08912); assay: Inhibition of [3H](R)-QNB binding to human M5 receptor expressed in A9 L cells; type: cell-based, A9L
T4 sequence (P08912 whole entry): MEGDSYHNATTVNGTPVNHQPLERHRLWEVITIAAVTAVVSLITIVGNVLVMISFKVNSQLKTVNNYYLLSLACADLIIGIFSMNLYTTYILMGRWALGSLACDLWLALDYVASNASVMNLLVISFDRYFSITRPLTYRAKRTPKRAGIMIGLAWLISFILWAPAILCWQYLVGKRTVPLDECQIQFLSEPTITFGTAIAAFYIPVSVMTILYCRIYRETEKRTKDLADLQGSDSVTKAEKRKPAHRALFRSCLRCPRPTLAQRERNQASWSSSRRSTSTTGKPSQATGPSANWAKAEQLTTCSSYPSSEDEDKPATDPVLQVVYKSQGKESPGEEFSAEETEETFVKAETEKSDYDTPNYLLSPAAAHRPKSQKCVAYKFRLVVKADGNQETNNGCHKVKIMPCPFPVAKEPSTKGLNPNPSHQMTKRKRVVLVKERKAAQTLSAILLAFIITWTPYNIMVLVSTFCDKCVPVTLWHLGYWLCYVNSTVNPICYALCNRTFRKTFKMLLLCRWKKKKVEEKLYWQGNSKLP
Procedure, shortened: (§2)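 Membranes from A9 L cells expressing the receptor; 0.1 nM [3H]-(R)-QNB with 14 concentrations of test ligand (0.01 nM to 3 mM) in 25 mM sodium phosphate pH 7.4, 5 mM MgCl2, 2 h room temperature; nonspecific binding with 1000-fold excess unlabeled (R)-QNB.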

[5] = biological target: T1, Muscarinic acetylcholine receptor M3; assay: Agonist activity at human M3 receptor expressed in A9 L cells assessed as stimulation of phosphoinositide hydrolysis relative to carbachol; type: functional, cell-based; conditions: L929; procedure, shortened: as §1
Target sequence in this assay (P20309 whole entry, looked up): as the sequence (P20309 whole entry) above

[6] = biological target: T5, Muscarinic acetylcholine receptor M4 (Homo sapiens, UniProt P08173); assay: Activity at human M4 receptor assessed as inhibition of forskolin-stimulated cAMP accumulation; type: functional
T5 sequence (P08173 whole entry): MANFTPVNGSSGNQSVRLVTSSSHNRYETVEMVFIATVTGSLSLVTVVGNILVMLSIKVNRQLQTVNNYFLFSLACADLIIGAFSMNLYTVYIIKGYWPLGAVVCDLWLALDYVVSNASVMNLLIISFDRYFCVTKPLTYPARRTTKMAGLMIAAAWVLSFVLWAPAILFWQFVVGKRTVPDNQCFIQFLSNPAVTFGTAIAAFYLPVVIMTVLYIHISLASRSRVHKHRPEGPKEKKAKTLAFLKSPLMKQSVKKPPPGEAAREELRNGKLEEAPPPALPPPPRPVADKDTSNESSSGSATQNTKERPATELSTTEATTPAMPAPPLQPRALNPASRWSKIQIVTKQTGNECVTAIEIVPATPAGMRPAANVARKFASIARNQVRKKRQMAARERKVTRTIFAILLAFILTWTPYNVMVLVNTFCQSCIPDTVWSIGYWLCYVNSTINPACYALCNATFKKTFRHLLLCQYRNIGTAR

[7] = biological target: T6, Muscarinic acetylcholine receptor M4 (Homo sapiens) (UniProt P08173); assay: Activity at human M4 receptor assessed as inhibition of forskolin-stimulated cAMP accumulation relative to carbachol; type: functional
T6 sequence (whole entry): T5 sequence (P08173 whole entry)

[8] = biological target: T7, Muscarinic acetylcholine receptor M2 (Homo sapiens) (UniProt P08172); assay: Activity at human M2 receptor assessed as inhibition of forskolin-stimulated cAMP accumulation relative to carbachol; type: functional
T7 sequence (whole entry): T2 sequence (P08172 whole entry)

[9] = biological target: T8, Muscarinic acetylcholine receptor M5 (Homo sapiens) (UniProt P08912); assay: Agonist activity at human M5 receptor expressed in A9 L cells assessed as stimulation of phosphoinositide hydrolysis relative to carbachol; type: functional, cell-based; conditions: L929; procedure, shortened: as §1
T8 sequence (whole entry): T4 sequence (P08912 whole entry)

[10] = biological target: T9, Muscarinic acetylcholine receptor M1 (Homo sapiens, UniProt P11229); assay: Inhibition of [3H](R)-QNB binding to human M1 receptor expressed in A9 L cells; type: cell-based, A9L
T9 sequence (P11229 whole entry): T3 sequence (whole entry)

[11] = biological target: T5, Muscarinic acetylcholine receptor M4; assay: Inhibition of [3H](R)-QNB binding to human M4 receptor expressed in A9 L cells; type: cell-based, A9L; procedure, shortened: as §2
[12] = biological target: T2, Muscarinic acetylcholine receptor M2; assay: Inhibition of [3H](R)-QNB binding to human M2 receptor expressed in A9 L cells; type: cell-based, A9L; procedure, shortened: as §2
[13] = biological target: T9, Muscarinic acetylcholine receptor M1; assay: Agonist activity at human M1 receptor expressed in A9 L cells assessed as stimulation of phosphoinositide hydrolysis; type: functional, cell-based, L929
[14] = biological target: T8, Muscarinic acetylcholine receptor M5 (Homo sapiens); assay: Agonist activity at human M5 receptor expressed in A9 L cells assessed as stimulation of phosphoinositide hydrolysis at 100 uM relative to carbachol; type: functional, cell-based; conditions: L929
[15] = biological target: T1, Muscarinic acetylcholine receptor M3; assay: Antagonist activity at human M3 receptor assessed as inhibition of carbachol […]; conditions: read-out: pA2 (converted)
Target sequence in this assay (P20309 whole entry): as the sequence (P20309 whole entry) above

[16] = test system: Rattus norvegicus; assay: Antipsychotic activity in Sprague-Dawley rat assessed as ability to reverse apomorphine effect on prepulse inhibition of the startle response at 1 mg/kg, sc; type: functional, organism-based; design: dose 1 mg/kg
Procedure, shortened: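 Male Sprague-Dawley rats, 250-300 g, habituated a day before. Drug in water or saline sc (1 mL/kg) 25 min, apomorphine 1.0 mg/kg 5 min pre-test; muscarinic agonists 0.1-3 mg/kg. Session of 15 each pulse-alone (120 dB, 100 ms) and pulse preceded 200 ms by 20 ms prepulse 12 dB above 70 dB background; 12 rats/group; %PPI calculated.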

[17] = biological target: T7, Muscarinic acetylcholine receptor M2 (Homo sapiens); assay: Activity at human M2 receptor assessed as inhibition of forskolin-stimulated cAMP accumulation at 1 mM relative to carbachol; type: functional
[18] = biological target: T6, Muscarinic acetylcholine receptor M4 (Homo sapiens); assay: Activity at human M4 receptor assessed as inhibition of forskolin-stimulated cAMP accumulation at 1 mM relative to carbachol; type: functional

CN1CCC=C(c2nsnc2OCCOCCOCCOCCO)C1
Ki [1]: 316 nM | IC50 [2]: 7.94 nM | Smax [3]: 7.9% | Ki [4]: 3980 nM | Activity [5]: inactive | IC50 [6]: 25100 nM | Imax [7]: 110% | Imax [8]: 86% | Smax [9]: 7.4% | Ki [10]: 1000 nM | Ki [11]: 794 nM | Ki [12]: 316 nM | EC50 [13]: 794 nM

COc1nsnc1OCCOCCOCCOCCOCCOc1nsnc1C1=CCCN(C)C1
Ki [1]: 1580 nM | Smax [14]: 0.95% | IC50 [2]: 398 nM | Smax [3]: 28% | Ki [4]: 100 nM | Activity [5]: inactive | IC50 [6]: 398 nM | Imax [7]: 37% | Imax [8]: 98% | Kb [15]: 63.1 nM | Ki [10]: 398 nM | Ki [11]: 12.6 nM | Ki [12]: 2.51 nM | EC50 [13]: 251 nM

COc1nsnc1OCCOCCOCCOc1nsnc1C1=CCCN(C)C1
Ki [1]: 251 nM | Smax [14]: 1.3% | IC50 [2]: 3160 nM | Smax [3]: 13% | Ki [4]: 631 nM | Activity [5]: inactive | IC50 [6]: 7940 nM | Imax [7]: 100% | Imax [8]: 110% | Ki [10]: 316 nM | Ki [11]: 79.4 nM | Ki [12]: 39.8 nM | EC50 [13]: 794 nM

Clc1ccc2c(c1)N=C(N1CCNCC1)c1ccccc1N2
Activity [16]: inactive

CN1CCN(C2=Nc3cc(Cl)ccc3Nc3ccccc32)CC1
Activity [16]: Active

COc1nsc(OCCCOCCCOCCCOc2nsnc2C2=CCCN(C)C2)n1
Ki [1]: 200 nM | Smax [3]: 27% | Ki [4]: 251 nM | Activity [5]: inactive | IC50 [6]: 6310 nM | Imax [7]: 130% | Imax [8]: inactive | Activity [9]: inactive | Ki [10]: 63.1 nM | Ki [11]: 158 nM | Ki [12]: 63.1 nM | EC50 [13]: 501 nM

COc1nsnc1OCCCOCCCOCCCOc1nsnc1C1=CCCN(C)C1
Ki [1]: 200 nM | Smax [3]: 21% | Ki [4]: 100 nM | Activity [5]: inactive | Imax [17]: 130% | Smax [9]: 0.6% | Ki [10]: 100 nM | Ki [11]: 158 nM | Imax [18]: 260% | Ki [12]: 158 nM | EC50 [13]: 3160 nM

COc1nsnc1OCCOCCOc1nsnc1C1=CCCN(C)C1
Ki [1]: 50.1 nM | Smax [14]: 0.83% | IC50 [2]: 79.4 nM | Smax [3]: 11% | Ki [4]: 251 nM | Activity [5]: inactive | IC50 [6]: 7940 nM | Imax [7]: 47% | Imax [8]: 77% | Ki [10]: 794 nM | Ki [11]: 63.1 nM | Ki [12]: 39.8 nM | EC50 [13]: 1000 nM

O=C(CCCN1CCC(O)(c2ccc(Cl)cc2)CC1)c1ccc(F)cc1
Activity [16]: Active
